According to ChEMBL document CHEMBL1142289, “Discovery of sulfonylalkylamides: A new class of orally active factor Xa inhibitors” (Bioorg Med Chem, 2008):
Each block holds one compound with its values, some of them ahead of it.

Key:
Coagulation factor X = Coagulation factor X (Homo sapiens, UniProt P00742); test: Inhibition of human factor 10a
Summary of the method: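 Human FXa was preincubated with compound in DMSO; 3 mM chromogenic substrate (stock) was added for 10 min at 37 °C. Inhibition was computed against DMSO control, with IC50 from least-squares regression; duplicate means.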

Mus musculus = test: Ex vivo anticoagulant potency in ICR mouse blood at 30 mg/kg, po after 1 hr expressed as ratio of prothrombin time in drug treated animal to control; format: functional
Summary of the method: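 Male ICR mice (30-35 g), fasted >12 h, received compound orally at 30 mg/kg as a suspension in 0.5% methylcellulose; controls got vehicle alone (n = 3-5). Aortic blood was taken at 1 h under pentobarbital into 3.8% citrate (9:1). Platelet-poor plasma (1000g, 10 min) was preincubated 4 min at 37 °C, then thromboplastin added. Clotting time expressed as ratio versus control.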

Plasma [1] = test: Anticoagulant potency in mouse plasma assessed as concentration required to double prothrombin time after 4 mins; format: functional
Plasma [2] = test: Anticoagulant potency in human plasma assessed as concentration required to double prothrombin time after 4 mins; format: functional
Summary of the method: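 Human normal plasma was preincubated with compound in DMSO at 37 °C for 4 min. Clotting was started with thromboplastin and PT was timed on an automatic coagulometer. Prolongation was referenced to DMSO vehicle, and PT2 (clotting-time doubling concentration) was obtained from a least-squares regression line. Duplicate measurements, averaged.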

[3] = Oral bioavailability in cynomolgus monkey at 1 mg/kg; format: ADME, organism-based, Macaca fascicularis; conditions: in vivo
Summary of the method: (§1)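 Male cynomolgus monkeys (n = 3), fasted; dosed iv (1 mg/kg in DMA/PEG400) or po (1 mg/kg, 0.5% methylcellulose suspension). Femoral vein blood drawn up to 24 h; plasma deproteinized with acetonitrile, diluted with 0.01 M ammonium formate pH 3.0, and analysed by LC/MS/MS (ODS column, positive ion turbo ionspray). Values given as mean ± SD of three determinations.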

CYP3A4 = CYP3A4 (Homo sapiens, UniProt P08684); test: Inhibition of human CYP3A4 at 1 uM by spectrofluorimeter; format: ADME
Summary of the method: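 Microsomes from CYP3A4-expressing insect cells were incubated with 40 µM 7-benzyloxyquinoline and 1 µM test compound. Metabolite formed was quantified with a spectrofluorometer.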

[4] = Mean residence time in cynomolgus monkey at 1 mg/kg, iv; format: ADME, organism-based, Macaca fascicularis; design: dose 1 mg/kg, route intravenous; conditions: in vivo; summary of the method: as §1
[5] = Drug concentration in cynomolgus monkey at 1 mg/kg, iv after 5 mins; format: ADME, organism-based, Macaca fascicularis; design: dose 1 mg/kg, route intravenous; conditions: in vivo, read-out: Activity; summary of the method: as §1
Trypsin = Trypsin (Homo sapiens, UniProt P07477+P07478+P35030); test: Inhibition of human trypsin; format: protein assay
Summary of the method: (§2)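 Chromogenic assays at 37 °C. Final enzyme levels: thrombin 0.080 U/mL, trypsin 0.040 µg/mL, plasmin 0.040 U/mL, kallikrein 0.020 U/mL, t-PA 4000 U/mL. Compound was preincubated with enzyme in buffer for 30 min, then substrate added and p-nitroanilide release monitored continuously for 5 min at 405 nm. Ki taken from Lineweaver–Burk plots across substrate concentrations.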

[6] = Volume of distribution at steady state in cynomolgus monkey at 1 mg/kg, iv; format: ADME, organism-based, Macaca fascicularis; design: dose 1 mg/kg, route intravenous; conditions: in vivo, read-out: Vdss; summary of the method: as §1
Plasma kallikrein = Plasma kallikrein (Homo sapiens, UniProt P03952); test: Inhibition of human kallikrein; summary of the method: as §2
[7] = AUC in cynomolgus monkey at 1 mg/kg, po; format: ADME, organism-based, Macaca fascicularis; design: dose 1 mg/kg, route oral; conditions: plasma; summary of the method: as §1
[8] = Mean residence time in cynomolgus monkey at 1 mg/kg, po; format: ADME, organism-based, Macaca fascicularis; design: dose 1 mg/kg, route oral; conditions: in vivo; summary of the method: as §1
Cynomolgus monkey [9] = test: Ex vivo anticoagulant potency in cynomolgus monkey blood assessed as prothrombin time prolongation at 3 mg/kg, po after 4 hrs; format: functional, Macaca fascicularis
Summary of the method: (§3)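 Male cynomolgus monkeys (3.5-4 kg), fasted >12 h, n = 3, given 3 mg/kg orally. Femoral vein blood was drawn into 3.8% citrate (9:1) at intervals, spun at 1000g for 10 min to platelet-poor plasma, and PT measured with thromboplastin on a coagulometer. Results are % of basal value, mean ± SEM.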

Cynomolgus monkey [10] = test: Ex vivo anticoagulant potency in cynomolgus monkey blood assessed as prothrombin time prolongation at 3 mg/kg, po after 0.5 hr; format: functional, Macaca fascicularis; summary of the method: as §3
[11] = Tmax in cynomolgus monkey at 1 mg/kg, po; format: ADME, organism-based, Macaca fascicularis; design: dose 1 mg/kg, route oral; conditions: in vivo; summary of the method: as §1
Prothrombin = Prothrombin (Homo sapiens, UniProt P00734); test: Inhibition of human thrombin; summary of the method: as §2
Cynomolgus monkey [12] = test: Ex vivo anticoagulant potency in cynomolgus monkey blood assessed as prothrombin time prolongation at 3 mg/kg, po after 2 hrs; format: functional, Macaca fascicularis; summary of the method: as §3
Cynomolgus monkey [13] = test: Ex vivo anticoagulant potency in cynomolgus monkey blood assessed as prothrombin time prolongation at 3 mg/kg, po after 8 hrs; format: functional, Macaca fascicularis; summary of the method: as §3
[14] = Total clearance in cynomolgus monkey at 1 mg/kg, iv; format: ADME, organism-based, Macaca fascicularis; design: dose 1 mg/kg, route intravenous; conditions: in vivo; summary of the method: as §1
Cynomolgus monkey [15] = test: Ex vivo anticoagulant potency in cynomolgus monkey blood assessed as prothrombin time prolongation at 3 mg/kg, po after 1 hr; format: functional, Macaca fascicularis; summary of the method: as §3
Plasma [16] = test: Anticoagulant potency in cynomolgus monkey plasma assessed as concentration required to double prothrombin time; format: functional, Macaca fascicularis
Plasminogen = Plasminogen (Homo sapiens, UniProt P00747); test: Inhibition of human plasmin; summary of the method: as §2
[17] = biological target: Tissue-type plasminogen activator (Homo sapiens, UniProt P00750); test: Inhibition of human tPA; summary of the method: as §2
[18] = Cmax in cynomolgus monkey at 1 mg/kg, po; format: ADME, organism-based, Macaca fascicularis; design: dose 1 mg/kg, route oral; conditions: in vivo; summary of the method: as §1
Cynomolgus monkey [19] = test: AUC in cynomolgus monkey at 1 mg/kg, iv; format: ADME, organism-based, Macaca fascicularis, Plasma; design: dose 1 mg/kg, route intravenous; conditions: in vivo; summary of the method: as §1

Chain of CYP3A4 (P08684 whole entry): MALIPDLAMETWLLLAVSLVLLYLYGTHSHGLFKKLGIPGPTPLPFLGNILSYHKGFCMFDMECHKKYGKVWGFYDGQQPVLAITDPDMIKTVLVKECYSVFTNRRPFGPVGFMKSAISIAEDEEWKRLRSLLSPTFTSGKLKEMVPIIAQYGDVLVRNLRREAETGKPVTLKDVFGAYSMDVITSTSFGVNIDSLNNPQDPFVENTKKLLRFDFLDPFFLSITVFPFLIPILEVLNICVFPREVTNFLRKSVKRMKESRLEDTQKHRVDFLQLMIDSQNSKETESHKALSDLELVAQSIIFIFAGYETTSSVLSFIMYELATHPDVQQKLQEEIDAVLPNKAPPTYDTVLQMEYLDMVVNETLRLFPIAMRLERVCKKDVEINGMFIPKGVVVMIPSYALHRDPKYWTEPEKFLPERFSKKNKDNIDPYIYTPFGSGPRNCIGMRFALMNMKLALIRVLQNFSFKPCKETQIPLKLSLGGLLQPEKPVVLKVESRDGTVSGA
Chain of Coagulation factor X (P00742 41-179 limits assumed): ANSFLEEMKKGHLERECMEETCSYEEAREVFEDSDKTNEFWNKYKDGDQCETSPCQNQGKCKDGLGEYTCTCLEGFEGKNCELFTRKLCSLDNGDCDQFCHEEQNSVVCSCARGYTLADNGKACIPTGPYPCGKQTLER
Chain of Coagulation factor X (P00742 235-488 limits assumed): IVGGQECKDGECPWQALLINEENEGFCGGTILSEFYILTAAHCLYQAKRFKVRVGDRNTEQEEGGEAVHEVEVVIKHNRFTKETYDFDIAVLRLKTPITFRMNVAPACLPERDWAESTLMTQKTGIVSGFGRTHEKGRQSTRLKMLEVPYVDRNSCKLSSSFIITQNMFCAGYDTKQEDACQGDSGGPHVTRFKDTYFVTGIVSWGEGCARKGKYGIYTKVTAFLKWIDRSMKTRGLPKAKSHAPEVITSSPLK
Chain of Plasminogen (P00747 97-580 limits assumed): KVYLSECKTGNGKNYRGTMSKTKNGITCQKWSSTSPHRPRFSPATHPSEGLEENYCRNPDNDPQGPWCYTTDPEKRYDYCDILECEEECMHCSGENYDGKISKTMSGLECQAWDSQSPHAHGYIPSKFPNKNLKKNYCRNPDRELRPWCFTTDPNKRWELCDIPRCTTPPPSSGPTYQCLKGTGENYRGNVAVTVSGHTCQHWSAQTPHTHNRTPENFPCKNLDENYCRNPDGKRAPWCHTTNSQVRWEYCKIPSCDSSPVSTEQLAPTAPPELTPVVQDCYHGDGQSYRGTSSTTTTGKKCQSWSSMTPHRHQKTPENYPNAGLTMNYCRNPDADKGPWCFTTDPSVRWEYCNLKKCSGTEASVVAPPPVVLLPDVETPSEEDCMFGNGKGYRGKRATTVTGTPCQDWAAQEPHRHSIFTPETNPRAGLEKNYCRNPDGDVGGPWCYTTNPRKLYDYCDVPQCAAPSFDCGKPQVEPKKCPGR
Chain of Plasminogen (P00747 581-810 limits assumed): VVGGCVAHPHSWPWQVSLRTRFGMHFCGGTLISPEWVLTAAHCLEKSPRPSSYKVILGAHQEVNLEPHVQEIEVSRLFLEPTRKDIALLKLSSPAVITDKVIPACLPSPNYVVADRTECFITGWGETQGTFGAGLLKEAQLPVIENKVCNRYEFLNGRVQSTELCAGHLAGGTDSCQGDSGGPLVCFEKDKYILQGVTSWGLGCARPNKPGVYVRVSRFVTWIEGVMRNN
Chain of Tissue-type plasminogen activator (P00750 whole entry): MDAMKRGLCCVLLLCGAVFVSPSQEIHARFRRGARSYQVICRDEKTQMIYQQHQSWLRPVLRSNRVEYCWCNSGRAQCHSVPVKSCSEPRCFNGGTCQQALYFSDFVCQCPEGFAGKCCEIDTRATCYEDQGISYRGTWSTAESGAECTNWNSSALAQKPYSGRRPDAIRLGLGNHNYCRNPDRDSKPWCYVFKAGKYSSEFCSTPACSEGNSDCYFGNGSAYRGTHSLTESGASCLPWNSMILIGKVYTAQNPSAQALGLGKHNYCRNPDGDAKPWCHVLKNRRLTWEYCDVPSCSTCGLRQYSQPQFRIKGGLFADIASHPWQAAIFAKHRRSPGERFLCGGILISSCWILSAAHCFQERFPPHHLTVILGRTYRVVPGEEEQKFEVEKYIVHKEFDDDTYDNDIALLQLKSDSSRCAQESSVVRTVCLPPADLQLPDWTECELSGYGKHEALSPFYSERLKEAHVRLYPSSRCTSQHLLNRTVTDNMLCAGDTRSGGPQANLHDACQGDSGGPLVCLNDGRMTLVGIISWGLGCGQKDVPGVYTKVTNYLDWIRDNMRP
Chain of Plasma kallikrein (P03952 20-390 limits assumed): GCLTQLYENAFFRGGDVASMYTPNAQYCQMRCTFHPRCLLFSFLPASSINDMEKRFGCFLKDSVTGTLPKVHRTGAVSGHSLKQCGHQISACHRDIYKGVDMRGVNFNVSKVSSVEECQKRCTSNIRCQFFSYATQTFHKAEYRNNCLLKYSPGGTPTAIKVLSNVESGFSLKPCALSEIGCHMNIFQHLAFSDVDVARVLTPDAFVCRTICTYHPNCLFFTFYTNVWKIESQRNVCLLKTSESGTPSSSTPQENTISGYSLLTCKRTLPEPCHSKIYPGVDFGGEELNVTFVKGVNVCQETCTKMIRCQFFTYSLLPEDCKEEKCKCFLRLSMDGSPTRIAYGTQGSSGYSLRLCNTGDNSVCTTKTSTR
Chain of Plasma kallikrein (P03952 391-638 limits assumed): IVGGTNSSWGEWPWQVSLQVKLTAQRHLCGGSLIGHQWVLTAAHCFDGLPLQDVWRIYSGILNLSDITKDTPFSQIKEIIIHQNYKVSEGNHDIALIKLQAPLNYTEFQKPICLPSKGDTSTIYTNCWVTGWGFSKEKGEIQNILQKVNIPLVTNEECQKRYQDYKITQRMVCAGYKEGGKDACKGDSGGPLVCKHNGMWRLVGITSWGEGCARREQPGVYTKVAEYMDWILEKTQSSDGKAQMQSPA

IC50 (Coagulation factor X): 720 nM
SMILES: Cc1ccc2cc(S(=O)(=O)CCC(=O)N(C)C3CCN(c4ccnc(C)c4)CC3)ccc2c1

IC50 (Coagulation factor X): 95 nM
SMILES: NCCN(C(=O)CCS(=O)(=O)c1ccc2cc(Cl)ccc2c1)C1CCN(c2ccncc2)CC1
Ratio (Mus musculus): 1 | Activity (Plasma [1]): 8.6 µM | Activity (Plasma [2]): 0.63 µM

SMILES: CCOC(=O)CCN(C(=O)CCS(=O)(=O)c1ccc2cc(Cl)ccc2c1)C1CCN(c2ccncc2)CC1
Ratio (Mus musculus): 1 | Activity (Plasma [1]): 14 µM | Activity (Plasma [2]): 0.85 µM

IC50 (Coagulation factor X): > 5000 nM
SMILES: Cc1cc(N2CCC(N(C)C(=O)CCS(=O)(=O)c3ccc4c(Cl)cccc4c3)CC2)ccn1

IC50 (Coagulation factor X): 60 nM
SMILES: CCOC(=O)CN(C(=O)CCS(=O)(=O)c1ccc2cc(Cl)ccc2c1)C1CCN(c2ccncc2)CC1
Ratio (Mus musculus): 1.1 | Activity (Plasma [1]): 10 µM | Activity (Plasma [2]): 1.1 µM

bioavailability [3]: 66.7% | inhibition at 1 µM (CYP3A4): 40% | MRT [4]: 4.54 h | concentration at 5 min [5]: 565 ng/mL | Ki (Trypsin): > 200000 nM | Vd [6]: 3.29 L/kg | Ki (Plasma kallikrein): 3000 nM | AUC [7]: 1030 ng·h/mL | MRT [8]: 6.6 h | Tmax [11]: 2 h | Ki (Prothrombin): 7500 nM | clearance [14]: 12.2 mL/min/kg | Ki (Plasminogen): > 200000 nM | Ki [17]: 67000 nM | Cmax [18]: 134 ng/mL | IC50 (Coagulation factor X): 61 nM | Ki (Coagulation factor X): 15 nM | AUC (Cynomolgus monkey [19]): 1580 ng·h/mL
SMILES: Cc1cc(N2CCC(N(C)C(=O)CCS(=O)(=O)c3ccc4cc(Cl)ccc4c3)CC2)ccn1
Ratio (Mus musculus): 1.6 | Activity (Plasma [1]): 4.8 µM | Activity (Plasma [2]): 1.6 µM | Activity (Cynomolgus monkey [9]): 144.6% | Activity (Cynomolgus monkey [10]): 142% | Activity (Cynomolgus monkey [12]): 146.9% | Activity (Cynomolgus monkey [13]): 117.7% | Activity (Cynomolgus monkey [15]): 133.6% | Activity (Plasma [16]): 1.1 µM

IC50 (Coagulation factor X): 120 nM
SMILES: NC(=O)CN(CCCS(=O)(=O)c1ccc2cc(Cl)ccc2c1)C(=O)C1CCN(c2ccncc2)CC1
Activity (Plasma [2]): 2.1 µM

IC50 (Coagulation factor X): > 5000 nM
SMILES: Cc1cc(N2CCC(N(C)C(=O)CCS(=O)(=O)c3ccc4ccc(Cl)cc4c3)CC2)ccn1

inhibition at 1 µM (CYP3A4): 40%
SMILES: Cc1cc(N2CCC(N(C)C(=O)CCS(=O)(=O)c3ccc4cc(Cl)ccc4c3)CC2)cc(C)n1
Ratio (Mus musculus): 1.3 | Activity (Plasma [1]): 4.1 µM | Activity (Plasma [2]): 1.6 µM

IC50 (Coagulation factor X): > 5000 nM
SMILES: Cc1cc(N2CCC(N(C)C(=O)CCS(=O)(=O)c3cc4ccc(Cl)cc4s3)CC2)ccn1

IC50 (Coagulation factor X): 470 nM
SMILES: O=C(NCCCS(=O)(=O)c1ccc2cc(Cl)ccc2c1)C1CCN(c2ccncc2)CC1

IC50 (Coagulation factor X): 250 nM
SMILES: CC(C)N(CCCS(=O)(=O)c1ccc2cc(Cl)ccc2c1)C(=O)C1CCN(c2ccncc2)CC1
Activity (Plasma [2]): 8.4 µM

IC50 (Coagulation factor X): 840 nM
SMILES: CN(CCS(=O)(=O)c1ccc2cc(Cl)ccc2c1)C(=O)C1CCN(c2ccncc2)CC1

IC50 (Coagulation factor X): 54 nM
SMILES: O=C(O)CN(CCCS(=O)(=O)c1ccc2cc(Cl)ccc2c1)C(=O)C1CCN(c2ccncc2)CC1
Ratio (Mus musculus): 1 | Activity (Plasma [1]): 14 µM | Activity (Plasma [2]): 1.8 µM

SMILES: CN(CCCS(=O)(=O)c1ccc2cc(Cl)ccc2c1)C(=O)C1CCN(c2ccncc2)CC1
Ratio (Mus musculus): 1.3 | Activity (Plasma [1]): 17 µM | Activity (Plasma [2]): 1.7 µM

inhibition at 1 µM (CYP3A4): 49% | IC50 (Coagulation factor X): 79 nM
SMILES: CN(C(=O)CCS(=O)(=O)c1ccc2cc(Cl)ccc2c1)C1CCN(c2ccnc(N)c2)CC1
Activity (Plasma [2]): 3.6 µM

IC50 (Coagulation factor X): 160 nM
SMILES: O=C(CCS(=O)(=O)c1ccc2cc(Cl)ccc2c1)N1CCN(c2ccncc2)CC1

IC50 (Coagulation factor X): 720 nM
SMILES: CN(C(=O)CS(=O)(=O)c1ccc2cc(Cl)ccc2c1)C1CCN(c2ccncc2)CC1

inhibition at 1 µM (CYP3A4): 21% | IC50 (Coagulation factor X): 110 nM
SMILES: CN(C(=O)CCS(=O)(=O)c1ccc2cc(Cl)ccc2c1)C1CCN(c2ccnc(CO)c2)CC1
Ratio (Mus musculus): 1.1 | Activity (Plasma [1]): 6.4 µM | Activity (Plasma [2]): 1.5 µM

IC50 (Coagulation factor X): 140 nM
SMILES: CN(C(=O)CCCS(=O)(=O)c1ccc2cc(Cl)ccc2c1)C1CCN(c2ccncc2)CC1

IC50 (Coagulation factor X): 64 nM
SMILES: CCOC(=O)CN(CCCS(=O)(=O)c1ccc2cc(Cl)ccc2c1)C(=O)C1CCN(c2ccncc2)CC1
Ratio (Mus musculus): 1 | Activity (Plasma [1]): 11 µM | Activity (Plasma [2]): 1.9 µM

IC50 (Coagulation factor X): 33 nM
SMILES: O=C(C1CCN(c2ccncc2)CC1)N1CCN(S(=O)(=O)c2ccc3cc(Cl)ccc3c2)CC1

inhibition at 1 µM (CYP3A4): 81% | IC50 (Coagulation factor X): 50 nM
SMILES: CN(C(=O)CCS(=O)(=O)c1ccc2cc(Cl)ccc2c1)C1CCN(c2ccncc2)CC1
Ratio (Mus musculus): 1.6 | Activity (Plasma [1]): 8 µM | Activity (Plasma [2]): 1 µM

IC50 (Coagulation factor X): > 5000 nM
SMILES: Cc1cc(N2CCC(N(C)C(=O)CCS(=O)(=O)c3cc4cc(Cl)ccc4s3)CC2)ccn1

SMILES: CC(=N)N1CC[C@H](Oc2ccc([C@H](Cc3ccc4ccc(C(=N)N)cc4c3)C(=O)O)cc2)C1 [DX-9065A]
Activity (Plasma [1]): 6.8 µM | Activity (Plasma [2]): 0.69 µM

IC50 (Coagulation factor X): 120 nM
SMILES: CCN(CCCS(=O)(=O)c1ccc2cc(Cl)ccc2c1)C(=O)C1CCN(c2ccncc2)CC1
Activity (Plasma [2]): 3.2 µM
